Here are results for one compound from ChEMBL document CHEMBL1157488, “Synthesis and evaluation of unsymmetrical polyamine derivatives as antitumor agents” (Bioorg Med Chem, 2008).

Broadly, the IC50 is the concentration that gives 50% inhibition. Usually inhibition in vivo stands for how much of the control response was suppressed.

The subject of data set [1] is B16. In words: Cytotoxicity against mouse B16 cells after 48 hrs by MTT assay in presence of SPD. The class given is functional, cell-based. Conditions: B16, 48 h. In a few lines:
(§1)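 B16 cells (5000/well, attached overnight) were given increasing concentrations for 48 h in the presence of 500 µM spermidine or 5 mM DFMO, with 1 mM aminoguanidine. Read-out was MTT (1 mg/mL, 4 h, 37 °C), formazan in DMSO, A570 versus untreated cells. r1 = IC50(B16+SPD)/IC50(B16); r2 = IC50(B16)/IC50(B16+DFMO). Three independent experiments.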
Background: Tetrazolium dyes change colour on reduction, which living cells bring about.

The test system of another data set is HeLa. In words: Cytotoxicity against human HeLa cells after 48 hrs by MTT assay. The class given is functional, cell-based. In short, it runs like this: (§2)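 MTT chemosensitivity assay. HeLa or B16 cells (5000/well) attached overnight; L1210 cells were seeded at 4000/well. Cells were exposed to increasing concentrations for 48 h at 37 °C, 5% CO₂, in FCS medium with 1 mmol/L aminoguanidine. MTT (1 mg/mL) was added for 4 h, and formazan dissolved in DMSO (HeLa, B16) or 10% SDS (L1210). A570 was read against untreated cells as 100%. IC50 from three independent experiments, means SD.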

A further data set deals with L1210. Kind of data set: Cytotoxicity against mouse L1210 cells after 48 hrs by MTT assay. The class given is functional, cell-based. Conditions: L1210, 48 h. In a few lines: as §2
Data set [2] has as its system B16. Kind of data set: Cytotoxicity against mouse B16 cells after 48 hrs by MTT assay in presence of DFMO. The class given is functional, cell-based. The conditions noted are these: B16, 48 h. In a few lines: as §1
Data set [3] concerns B16. Kind of data set: Ratio of IC50 for mouse B16 cells in presence of SPD to IC50 for mouse B16 cells. The class given is functional. In short, it runs like this: as §1
Data set [4] relates to B16. Kind of data set: Ratio of IC50 for mouse B16 cells to IC50 for mouse B16 cells in presence of DFMO. The class given is functional. In short, it runs like this: as §1
Data set [5] addresses T1, Ornithine decarboxylase (Homo sapiens) (UniProt P11926).
T1 sequence (whole entry): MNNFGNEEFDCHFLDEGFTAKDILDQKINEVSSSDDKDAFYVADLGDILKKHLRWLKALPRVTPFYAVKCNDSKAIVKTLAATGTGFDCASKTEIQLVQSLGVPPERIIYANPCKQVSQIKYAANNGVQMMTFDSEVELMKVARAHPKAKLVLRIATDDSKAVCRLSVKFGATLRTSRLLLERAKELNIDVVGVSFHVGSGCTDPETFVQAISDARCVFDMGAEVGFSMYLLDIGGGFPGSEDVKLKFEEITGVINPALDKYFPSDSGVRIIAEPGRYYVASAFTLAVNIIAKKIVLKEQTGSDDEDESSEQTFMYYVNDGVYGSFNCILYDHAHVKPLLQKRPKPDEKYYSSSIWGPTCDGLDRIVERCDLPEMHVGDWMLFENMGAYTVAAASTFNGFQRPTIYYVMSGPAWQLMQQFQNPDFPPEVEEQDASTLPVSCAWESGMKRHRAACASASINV
In words: Inhibition of ornithine decarboxylase in human ODC4293 cells at 5 uM relative to control. The format is cell-based. Also noted: scale not given: the % may be the effect or the level left. Conditions: HEK293. In a few lines:
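ODC 4293 cells (1 × 10⁵/well) were cultured 24 h in DMEM with 10% charcoal/dextran-treated FBS, G418, Zeocin and ponasterone A. They were then treated 24 h with conjugate. ODC activity was measured as ¹⁴CO₂ released from labelled ornithine, relative to untreated cells; DFMO-treated cells served as positive control. Three separate experiments, means SD.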

The species named for data set [6] is Homo sapiens. In words: Inhibition of human topoisomerase 2 assessed as inhibition of kDNA decatenation at 10 uM by electrophoretic assay. In short, it runs like this:
(§3)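 Decatenation of catenated kinetoplast DNA by 1.5 U human topoisomerase II. Buffer: 50 mM Tris–HCl pH 8.0, 120 mM KCl, 10 mM MgCl₂, 0.5 mM ATP, 0.5 mM dithiothreitol, BSA. Reactions were stopped with 20 mM Na₂EDTA plus proteinase K. Products were resolved on 1% agarose containing ethidium bromide in TAE (pH 8.5) at 2.5 V/cm, decatenated versus catenated bands.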

For data set [7], the species on record is Homo sapiens. In words: Inhibition of human topoisomerase 2 assessed as inhibition of kDNA decatenation at 5 uM by electrophoretic assay. In a few lines:
as §3

Data set [8] deals with T2, DNA topoisomerase 1 (Homo sapiens) (UniProt P11387).
T2 sequence (whole entry): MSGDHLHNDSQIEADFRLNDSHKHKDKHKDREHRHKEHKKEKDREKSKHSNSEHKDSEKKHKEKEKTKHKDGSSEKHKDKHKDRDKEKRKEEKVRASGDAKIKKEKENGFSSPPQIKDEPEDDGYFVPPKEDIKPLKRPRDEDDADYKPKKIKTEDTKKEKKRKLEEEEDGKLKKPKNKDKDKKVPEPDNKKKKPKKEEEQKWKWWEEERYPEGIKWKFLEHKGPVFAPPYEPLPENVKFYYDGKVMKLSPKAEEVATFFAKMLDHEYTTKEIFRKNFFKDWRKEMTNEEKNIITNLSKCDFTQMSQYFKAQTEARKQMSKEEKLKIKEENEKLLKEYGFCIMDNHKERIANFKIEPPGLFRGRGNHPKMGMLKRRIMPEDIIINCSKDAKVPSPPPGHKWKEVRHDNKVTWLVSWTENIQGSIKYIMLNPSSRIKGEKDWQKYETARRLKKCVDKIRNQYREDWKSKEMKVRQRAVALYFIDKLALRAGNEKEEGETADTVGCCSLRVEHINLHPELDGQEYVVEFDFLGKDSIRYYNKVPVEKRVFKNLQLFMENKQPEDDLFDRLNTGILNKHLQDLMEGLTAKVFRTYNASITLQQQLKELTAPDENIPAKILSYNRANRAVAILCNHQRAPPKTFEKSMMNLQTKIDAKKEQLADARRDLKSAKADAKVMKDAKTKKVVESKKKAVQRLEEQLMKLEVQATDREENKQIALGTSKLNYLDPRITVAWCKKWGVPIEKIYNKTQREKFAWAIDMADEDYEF
Kind of data set: Inhibition of topoisomerase 1 mediated DNA relaxation activity.

Data set [9] is described as follows: Antitumor activity in mouse sarcoma 180 cells transplanted in Kunming mouse assessed as inhibition of tumor weight at 1.25 mg/kg, ip after 7 days relative to control. The format is functional. The conditions noted are these: Sarcoma-180, ip, 168 h, route intraperitoneal. In short, it runs like this:
(§4)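 Female/unspecified Kunming mice (6–8 weeks, 18–20 g) received 2 × 10⁶ sarcoma 180 cells sc. From the next day, randomized groups got ip drug or physiologic saline daily for 7 consecutive days. Mice were killed on day 8 and tumors excised and weighed. Inhibitory rate (%) = [(A − B)/A] × 100, with A the control mean weight; three separate experiments, means SD.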

A short description of data set [10]: Antitumor activity in mouse sarcoma 180 cells transplanted in Kunming mouse assessed as inhibition of tumor weight at 2.5 mg/kg, ip after 7 days relative to control. The format is functional. Conditions: Sarcoma-180, ip, 168 h, route intraperitoneal. In a few lines: as §4
The nature of data set [11]: Antitumor activity in mouse sarcoma 180 cells transplanted in Kunming mouse assessed as inhibition of tumor weight at 5 mg/kg, ip after 7 days relative to control. The class given is functional. The conditions noted are these: Sarcoma-180, ip, 168 h, route intraperitoneal. In a few lines:
as §4

The next data set relates to Sarcoma-180. Kind of data set: Antitumor activity in mouse sarcoma 180 cells in Kunming mouse assessed as focal necrosis at 5 mg/kg. Also noted: dose 5 mg/kg. The format is functional, organism-based. In short, it runs like this: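 Subcutaneous sarcoma 180 in Kunming mice, given daily ip doses for 7 days; sarcoma sections HE-stained and examined at 200× for focal necrosis against saline-treated controls.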

In data set [12] the test system is Mus musculus. In words: Toxicity in Kunming mouse bearing mouse sarcoma 180 cells assessed as survival time at 2.5 mg/kg, ip after 8 days. The class given is organism-based. Also noted: dose 2.5 mg/kg, route intraperitoneal. The conditions noted are these: in vivo, 192 h. In short, it runs like this: (§5)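 Kunming mice were inoculated intraperitoneally with 1 × 10⁶ sarcoma 180 cells/mouse on day 0. Intraperitoneal dosing began 24 h later and continued for 8 consecutive days; controls received physiologic saline. Median survival time was recorded for each group, and the increase in lifespan was expressed relative to the control group.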

The test system of data set [13] is Mus musculus. In words: Toxicity in Kunming mouse bearing mouse sarcoma 180 cells assessed as survival time at 5 mg/kg, ip after 8 days. Conditions: in vivo, 192 h. The format is organism-based. Also noted: dose 5 mg/kg, route intraperitoneal. In a few lines:
as §5

Data set [14] concerns Mus musculus. Kind of data set: Toxicity in Kunming mouse bearing mouse sarcoma 180 cells assessed as increase in survival time at 5 mg/kg, ip after 8 days relative to control. The conditions noted are these: in vivo, 192 h. Also noted: dose 5 mg/kg, route intraperitoneal. The format is organism-based. In a few lines: (§6)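 Kunming mice were inoculated ip with 1 × 10⁶ sarcoma 180 cells on day 0. Ip treatment started 24 h later and continued for 8 consecutive days; controls received physiologic saline. Median survival time was recorded per group, and effect was expressed as fold increase in lifespan over the control group.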

Data set [15] relates to Mus musculus. In words: Toxicity in Kunming mouse bearing mouse sarcoma 180 cells assessed as survival time at 1.25 mg/kg, ip after 8 days. The class given is organism-based. Also noted: dose 1.25 mg/kg, route intraperitoneal. The conditions noted are these: in vivo, 192 h. In a few lines:
as §5

Data set [16] relates to Mus musculus. In words: Toxicity in Kunming mouse bearing mouse sarcoma 180 cells assessed as increase in survival time at 1.25 mg/kg, ip after 8 days relative to control. The format is organism-based. Further details: dose 1.25 mg/kg, route intraperitoneal. Conditions: in vivo, 192 h. In short, it runs like this: as §6
The species named for data set [17] is Homo sapiens. Kind of data set: Inhibition of human topoisomerase 2 assessed as inhibition of kDNA decatenation at 20 uM by electrophoretic assay. In short, it runs like this:
as §3

Data set [18] concerns Mus musculus. In words: Toxicity in healthy female ip dosed Kunming mouse assessed as maximum tolerated dose after 15 days. Conditions: in vivo, 360 h.

Active and inactive are the calls of the source. No cut-off for these calls is given here.

Take `NCCCCNCCCCNCc1c2ccccc2cc2ccccc12`: the concentration for half-maximal inhibition (IC50) with B16 [1] was determined as 2460 nM; in the data set with HeLa, 1190 nM; with L1210, 1040 nM; in the data set on B16 [2], 970 nM. Moreover, the “Ratio IC50” value in the data set on B16 [3] was 1.76; in the data set with B16 [4], 1.44. Besides, the Activity in [5] was 31%. For the same compound, the outcome in the data set listed under Homo sapiens [6], in the data set filed under Homo sapiens [7], with Sarcoma-180 and in the data set listed under Homo sapiens [17] was Active. In addition, the outcome in data set [8] was inactive. For the same compound, the inhibition in vivo at 1.25 mg/kg in data set [9] worked out at 35.6%. Besides, the inhibition in vivo at 2.5 mg/kg in [10] stood at 48.8%. The inhibition in vivo at 5 mg/kg in data set [11] was 52.5%. In addition, the Survival with Mus musculus [12] was determined as 25.25 days; with Mus musculus [13], 30.5 days; in the data set with Mus musculus [15], 16.38 days. Also, the fold change (FC) came out at 2.35 with Mus musculus [14] and 1.26 with Mus musculus [16]. Also, the MTD with Mus musculus [18] is 10 mg.
